Source: ChEMBL document CHEMBL1687827, “Profiling the Aspergillus fumigatus proteome in response to caspofungin” (2011)
The source made the active and inactive calls. No cut-off for these calls is given here.

Experiments:
[1] = system: Aspergillus fumigatus; experiment: Induction of change in ribosomal protein L35, putative protein level in iTRAQ114 labelled secreted fraction of drug-susceptible Aspergillus fumigatus KU80 delta-akuB at 0.12 ug/ml after 24 hrs in YPD medium by MS (MS/MS) analysis relative to control; format: functional
Procedure, shortened: (§1)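 Conidia (1 × 10⁵/ml) grown in YPD, 37°C, 225 rpm, ± 0.12 μg/ml caspofungin; filtrate taken as secreted fraction, French-press lysate 5,000 × g pellet as cell wall/plasma membrane. Trypsin digests 8-plex iTRAQ-labelled (drug-free channels as references), pooled, 2D-chromatography, MS/MS. Median-normalized; protein ratio = median of unique-peptide ratios, log2 normalized.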

[2] = system: Aspergillus fumigatus; experiment: Induction of change in eukaryotic translation elongation factor 1 subunit Eef1-beta, putative protein level in iTRAQ-116 labelled secreted fraction of drug-resistant Aspergillus fumigatus EMFR-S678P at 0.12 ug/ml after 48 hrs in YPD medium by MS (MS/MS) analysis relative to control; format: functional
Procedure, shortened: (§2)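 Conidia at 1 × 10⁵/ml were grown at 37°C, shaking at 225 rpm, in YPD with or without 0.12 μg/ml caspofungin for 24 or 48 h. The culture filtrate was kept as the secreted fraction. Mycelia were lysed by French press in HEPES/glycerol/EDTA/PMSF/DTT buffer, and the 5,000 × g pellet was washed to give CW/PM. Proteins were reduced, alkylated and trypsin-digested at 37°C overnight, then iTRAQ-labelled and run by 2D LC-MS/MS. Ratios are the median of unique-peptide ratios, median-normalized, versus the no-drug control.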

[3] = system: Aspergillus fumigatus; experiment: Induction of change in cytochrome c protein level in iTRAQ114 labelled secreted fraction of drug-resistant Aspergillus fumigatus EMFR-S678P at 0.12 ug/ml after 24 hrs in YPD medium by MS (MS/MS) analysis relative to control; format: functional; procedure, shortened: as §2
[4] = system: Aspergillus fumigatus; experiment: Induction of change in peptidyl-prolyl cis-trans isomerase protein level in iTRAQ-118 labelled cell wall fraction of drug-resistant Aspergillus fumigatus EMFR-S678P at 0.12 ug/ml after 24 hrs in YPD medium by MS (MS/MS) analysis relative to control; format: functional; procedure, shortened: as §2
[5] = system: Aspergillus fumigatus; experiment: Induction of change in 14-alpha sterol demethylase Cyp51A protein level in iTRAQ-118 labelled cell wall fraction of drug-resistant Aspergillus fumigatus EMFR-S678P at 0.12 ug/ml after 48 hrs in YPD medium by MS (MS/MS) analysis relative to control; format: functional; procedure, shortened: as §2
[6] = system: Aspergillus fumigatus; experiment: Induction of change in allergen Asp F4 protein level in iTRAQ-116 labelled secreted fraction of drug-susceptible Aspergillus fumigatus KU80 delta-akuB at 0.12 ug/ml after 48 hrs in YPD medium by MS (MS/MS) analysis relative to control; format: functional
Procedure, shortened: (§3)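 Conidia at 1 × 10⁵/ml grown shaking at 37°C in YPD with or without 0.12 μg/ml caspofungin; mycelia filtered at 24 or 48 h. Secreted fraction taken from the filtrate; cell wall/plasma membrane pellet recovered after French-press lysis and a 5,000 × g spin. Proteins trypsin-digested and iTRAQ-labelled, drug vs no-drug channels at each time, then 2D LC-MS/MS. Protein ratio is the median of ratios from uniquely assigned peptides after median normalization.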

[7] = system: Aspergillus fumigatus; experiment: Antifungal activity against drug-resistant Aspergillus fumigatus EMFR-S678P assessed as change in hyphal morphology by YPD medium; format: functional; conditions: read-out: MEC
Procedure, shortened: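 CLSI M38-A2 broth microdilution, run in triplicate in RPMI or YPD medium as the line specifies. Caspofungin was dissolved in sterile water. The minimum effective concentration (MEC) was the lowest concentration giving a significant change in hyphal morphology visible to the eye.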

[8] = system: Aspergillus fumigatus; experiment: Induction of change in hypothetical gene locus AFUA_6G02310 expression in drug-susceptible Aspergillus fumigatus KU80 delta-akuB at 0.12 ug/ml after 24 hrs in YPD medium by microarray analysis relative to control; format: functional
Procedure, shortened: (§4)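 Mycelia grown in YPD ± 0.12 μg/ml caspofungin (1 × 10⁵ conidia/ml, 37°C, shaking) and harvested at 24 or 48 h. Total RNA extracted, DNase-treated and quality-checked; 2 μg labelled per TIGR SOP M007 and hybridized to whole-genome arrays. Three independent experiments with dye flip (6 replicates); drug vs untreated fold change.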

[9] = system: Aspergillus fumigatus; experiment: Induction of change in GNAT family acetyltransferase, putative protein level in iTRAQ-118 labelled cell wall fraction of drug-susceptible Aspergillus fumigatus KU80 delta-akuB at 0.12 ug/ml after 24 hrs in YPD medium by MS (MS/MS) analysis relative to control; format: functional; procedure, shortened: as §3
[10] = system: Aspergillus fumigatus; experiment: Induction of change in allergen Asp F3 protein level in iTRAQ-116 labelled secreted fraction of drug-resistant Aspergillus fumigatus EMFR-S678P at 0.12 ug/ml after 48 hrs in YPD medium by MS (MS/MS) analysis relative to control; format: functional; procedure, shortened: as §2
[11] = system: Aspergillus fumigatus; experiment: Induction of change in L-PSP endoribonuclease family protein (Hmf1), putative gene expression in drug-susceptible Aspergillus fumigatus KU80 delta-akuB at 0.12 ug/ml after 48 hrs in YPD medium by microarray analysis relative to control; format: functional; procedure, shortened: as §4
[12] = system: Aspergillus fumigatus; experiment: Induction of change in BYS1 domain protein, putative protein level in iTRAQ-118 labelled cell wall fraction of drug-susceptible Aspergillus fumigatus KU80 delta-akuB at 0.12 ug/ml after 24 hrs in YPD medium by MS (MS/MS) analysis relative to control; format: functional; procedure, shortened: as §3
[13] = system: Aspergillus fumigatus; experiment: Induction of change in IgE-binding protein level in iTRAQ-116 labelled secreted fraction of drug-susceptible Aspergillus fumigatus KU80 delta-akuB at 0.12 ug/ml after 48 hrs in YPD medium by MS (MS/MS) analysis relative to control; format: functional; procedure, shortened: as §3
[14] = system: Aspergillus fumigatus; experiment: Induction of change in 37S ribosomal protein S24 protein level in iTRAQ-118 labelled cell wall fraction of drug-resistant Aspergillus fumigatus EMFR-S678P at 0.12 ug/ml after 24 hrs in YPD medium by MS (MS/MS) analysis relative to control; format: functional, organism-based; procedure, shortened: as §2
[15] = system: Aspergillus fumigatus; experiment: Induction of change in cytosolic small ribosomal subunit S15, putative protein level in iTRAQ114 labelled cell wall fraction of drug-susceptible Aspergillus fumigatus KU80 delta-akuB at 0.12 ug/ml after 24 hrs in YPD medium by MS (MS/MS) analysis relative to control; format: functional; procedure, shortened: as §3
[16] = system: Aspergillus fumigatus; experiment: Induction of change in mitochondrial hypoxia responsive domain protein level in iTRAQ121 labelled cell wall fraction of drug-susceptible Aspergillus fumigatus KU80 delta-akuB at 0.12 ug/ml after 48 hrs in YPD medium by MS (MS/MS) analysis relative to control; format: functional; procedure, shortened: as §1
[17] = system: Aspergillus fumigatus; experiment: Induction of change in 60s ribosomal protein yl6 protein level in iTRAQ114 labelled cell wall fraction of drug-susceptible Aspergillus fumigatus KU80 delta-akuB at 0.12 ug/ml after 24 hrs in YPD medium by MS (MS/MS) analysis relative to control; format: functional; procedure, shortened: as §3
[18] = system: Aspergillus fumigatus; experiment: Induction of change in 60s ribosomal protein l2 gene expression in drug-susceptible Aspergillus fumigatus KU80 delta-akuB at 0.12 ug/ml after 24 hrs in YPD medium by microarray analysis relative to control; format: functional; procedure, shortened: as §4

Q: Which results are given for CC[C@H](C)C[C@H](C)CCCCCCCCC(=O)N[C@H]1C[C@@H](O)[C@@H](NCCN)NC(=O)[C@@H]2[C@@H](O)CCN2C(=O)[C@H]([C@H](O)CCN)NC(=O)[C@H]([C@H](O)[C@@H](O)c2ccc(O)cc2)NC(=O)[C@@H]2C[C@@H](O)CN2C(=O)[C@H]([C@@H](C)O)NC1=O [CASPOFUNGIN]?
A: fold change (FC) [1]: 1.4; fold change (FC) [2]: -1.74; fold change (FC) [3]: -1.07; fold change (FC) [4]: -1.15; fold change (FC) [5]: 1.07; fold change (FC) [6]: -7; minimal effective concentration [7]: > 16 µg/mL; fold change (FC) [8]: 3.8; fold change (FC) [9]: -2.6; fold change (FC) [10]: -1.52; fold change (FC) [11]: -2.3; fold change (FC) [12]: -2.3; fold change (FC) [13]: -1; Activity [14]: inactive; fold change (FC) [15]: 1.9; fold change (FC) [16]: -2.1; fold change (FC) [17]: 1.6; fold change (FC) [18]: 3.9
